Measurements reported in PMC11247637 (ACS Medicinal Chemistry Letters, 2024).

Tests used:
[1] = target: T1, MUS81-EME1 heterodimer (MUS81 residues 246-551; EME1 residues 246-570) (Homo sapiens, UniProt Q96NY9); test: Surface plasmon resonance; type: binding; conditions: SPR affinity; for increase in affinity: compared with 5
T1 sequence (Q96NY9 246-551): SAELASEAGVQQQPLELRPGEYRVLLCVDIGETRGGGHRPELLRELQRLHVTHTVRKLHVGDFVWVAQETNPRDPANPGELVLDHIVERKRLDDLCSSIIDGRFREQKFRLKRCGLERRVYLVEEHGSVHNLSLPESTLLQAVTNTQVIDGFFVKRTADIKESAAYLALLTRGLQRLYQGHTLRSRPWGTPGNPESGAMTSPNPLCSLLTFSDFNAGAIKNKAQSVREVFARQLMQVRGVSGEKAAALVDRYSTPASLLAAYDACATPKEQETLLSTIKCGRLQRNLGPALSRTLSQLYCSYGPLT
T1 sequence (Q96AY2 246-570 partner limits assumed): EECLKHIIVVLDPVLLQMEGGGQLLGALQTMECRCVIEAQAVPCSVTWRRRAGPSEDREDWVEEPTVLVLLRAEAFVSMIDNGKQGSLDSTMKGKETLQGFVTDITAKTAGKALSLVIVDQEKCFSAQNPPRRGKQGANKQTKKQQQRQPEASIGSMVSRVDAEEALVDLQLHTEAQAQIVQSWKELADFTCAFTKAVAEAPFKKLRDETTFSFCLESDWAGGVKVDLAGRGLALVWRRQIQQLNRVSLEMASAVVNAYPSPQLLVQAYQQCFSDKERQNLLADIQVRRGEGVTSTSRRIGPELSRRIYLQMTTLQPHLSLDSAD
How it was run: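 Kd values for binding to MUS81-EME1 were measured by SPR. Affinities are the geometric mean with geometric standard deviation of at least three determinations.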

[2] = target: T2, Full length MUS81-EME1 (Homo sapiens, UniProt Q96NY9); test: MUS81-EME1 biochemical enzyme-inhibition assay; conditions: for improvement in biochemical activity (IC50): compared with pyrimidinone 15; for improvement in biochemical activity: compared to 18
T2 sequence (Q96NY9 1-551): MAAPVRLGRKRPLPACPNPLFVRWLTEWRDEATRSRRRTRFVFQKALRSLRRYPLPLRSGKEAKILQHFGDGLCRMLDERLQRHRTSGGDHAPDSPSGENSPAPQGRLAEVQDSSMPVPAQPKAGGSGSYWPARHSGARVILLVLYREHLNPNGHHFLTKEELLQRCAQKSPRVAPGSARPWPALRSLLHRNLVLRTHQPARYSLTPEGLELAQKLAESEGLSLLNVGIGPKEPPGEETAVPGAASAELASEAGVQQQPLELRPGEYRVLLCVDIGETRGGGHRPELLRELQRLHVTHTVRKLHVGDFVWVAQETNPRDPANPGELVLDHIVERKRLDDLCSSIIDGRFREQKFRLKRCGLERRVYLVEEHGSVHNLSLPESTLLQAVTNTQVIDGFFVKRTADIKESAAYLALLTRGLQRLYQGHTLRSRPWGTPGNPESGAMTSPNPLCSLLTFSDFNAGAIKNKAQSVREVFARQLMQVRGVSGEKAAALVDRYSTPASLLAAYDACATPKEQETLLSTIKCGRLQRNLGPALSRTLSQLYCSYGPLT
T2 sequence (Q96AY2 1-570 partner): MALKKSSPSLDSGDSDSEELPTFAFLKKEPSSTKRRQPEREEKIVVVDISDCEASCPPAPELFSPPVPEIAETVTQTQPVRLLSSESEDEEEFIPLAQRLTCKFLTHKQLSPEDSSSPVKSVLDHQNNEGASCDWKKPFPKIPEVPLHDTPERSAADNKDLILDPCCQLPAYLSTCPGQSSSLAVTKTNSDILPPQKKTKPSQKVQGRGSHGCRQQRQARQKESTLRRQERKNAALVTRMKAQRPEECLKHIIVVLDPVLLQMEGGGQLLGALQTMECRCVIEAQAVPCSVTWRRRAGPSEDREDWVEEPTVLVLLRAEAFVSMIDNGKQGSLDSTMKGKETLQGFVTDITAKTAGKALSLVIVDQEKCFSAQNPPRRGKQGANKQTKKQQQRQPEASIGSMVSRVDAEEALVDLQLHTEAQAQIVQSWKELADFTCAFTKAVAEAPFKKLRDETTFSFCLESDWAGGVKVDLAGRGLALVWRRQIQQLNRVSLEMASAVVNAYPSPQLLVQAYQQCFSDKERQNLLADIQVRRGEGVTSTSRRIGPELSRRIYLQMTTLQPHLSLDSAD
How it was run: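 LE was calculated as 1.37 × pIC50/HAC and LLE as pIC50 − LogD. LogD was measured by shake-flask partition between octanol and water at pH 7.4. IC50 values are the geometric mean ± SEM of at least three determinations.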

[3] = Metabolic stability in rat hepatocytes; type: in vitro ADME
How it was run: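 Intrinsic clearance was measured in rat hepatocyte incubations and expressed as μL/min/1 × 10^6 cells.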

[4] = target: safety panel of 22 common off-targets, comprising enzymes, receptors and ion channels (e.g., COX2, PDEs, INSR, GABA, NMDA, CaV-L); test: Eurofins SafetyScreen panel of 22 common off-targets; type: biochemical; conditions: read-out: IC50 against safety panel off-targets

For `O=C(O)c1nc(-c2ccccc2)nc(O)c1O` [Compound 5], the increase in potency ([1]; compared with methyl ester 1) was roughly 20 fold.

Work on `Cc1nc(C(=O)O)c(O)c(=O)[nH]1` [Compound 6] yielded a drop in potency ([1]; compared with acid 5) of roughly 20 fold.

`O=C(O)c1nc(-c2ccc(Cl)cc2)nc(O)c1O` [Compound 10] showed an increase in affinity [1] of roughly 2 fold.

With `O=C(O)c1nc(-c2ccc(Br)cc2)nc(O)c1O` [Compound 11] the increase in affinity [1] was roughly 2 fold.

`O=C(O)c1nc(-c2ccc3ccccc3c2)[nH]c(=O)c1O` [Compound 12] showed an increase in affinity [1] of roughly 2 fold.

With `O=C(O)c1nc(-c2ccc(N3CCNCC3)cc2)[nH]c(=O)c1O` [Compound 17] the “improvement in biochemical activity (IC50)” value [2] was roughly 2 fold.

With `O=C(O)c1cn(-c2ccc(-c3ccccc3)cc2)cc(O)c1=O` [Compound 18] the “improvement in biochemical activity (IC50)” value [2] was “approximately 3 fold”.

For `O=C(O)c1cn(-c2ccc(-c3ccc(C(=O)N4CCNCC4)cc3)cc2)cc(O)c1=O` [Compound 23], the “improvement in biochemical activity” value [2] was “approximately 2 fold” and the “rHep Clint” value [3] was 11 μL/min/1 × 10^6 cells.

In the case of `N#Cc1cc(-c2ccc(C(=O)N3CCNCC3)cc2)ccc1-n1cc(O)c(=O)c(C(=O)O)c1` [Compound 24], the “improvement in biochemical activity” value [2] is reported as “approximately 2 fold”, the “rHep Clint” value [3] is reported as 10 μL/min/1 × 10^6 cells and the IC50 [4] is reported as greater than 100 µM.
